Data taken from publication PMC5758876 (Nucleic Acids Research, 2017).

What was measured:
Δclr3 = assay: Drug sensitivity serial dilution; type: cell-based, fission yeast Schizosaccharomyces pombe; details: 0 and 6 mM HU, 10-fold serial dilution; compared with Δrik1, Δcid12, Δchp1
Outline: (§1)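 Deletion strains were cultured overnight to mid-log phase in YEA broth (3% glucose, 0.5% yeast extract, 75 mg/l adenine) and set to 1 × 10^7 cells/ml. Each culture went through five ten-fold serial dilution steps, and 3 μl spots were placed on HU-containing plates to assess growth.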

Δswi6 = assay: Drug sensitivity serial dilution; type: cell-based, fission yeast Schizosaccharomyces pombe; details: 0 and 6 mM HU, 10-fold serial dilution; compared with Δrik1, Δcid12, Δchp1
Outline: as §1

Δchp1 = assay: Drug sensitivity serial dilution; type: cell-based, fission yeast Schizosaccharomyces pombe; details: 0 and 6 mM HU, 10-fold serial dilution
Outline: (§2)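 Strains were grown overnight in YEA broth (3% glucose, 0.5% yeast extract, 75 mg/l adenine) to mid-log phase and adjusted to 1 × 10^7 cells/ml. Five ten-fold serial dilutions were made, and 3 μl of each was spotted onto plates with 0 or 6 mM HU.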

Δcid12 = assay: Drug sensitivity serial dilution; type: cell-based, fission yeast Schizosaccharomyces pombe; details: 0 and 6 mM HU, 10-fold serial dilution
Outline: as §1

Y41FΔchp1 = assay: Drug sensitivity serial dilution; type: cell-based, fission yeast Schizosaccharomyces pombe; details: 0 and 6 mM HU, 10-fold serial dilution
Outline: as §2

Y41FΔago1 = assay: Drug sensitivity serial dilution; type: cell-based, fission yeast Schizosaccharomyces pombe; details: 0 and 6 mM HU, 10-fold serial dilution
Outline: as §2

Δrik1 = assay: Drug sensitivity serial dilution; type: cell-based, fission yeast Schizosaccharomyces pombe; details: 0 and 6 mM HU, 10-fold serial dilution
Outline: as §1

GFP-tagged Chp1 = assay: Peptide pull-down from Chp1GFP whole cell extracts; type: binding, fission yeast Schizosaccharomyces pombe; details: western blot, n=3
[1] = molecular target: biotinylated histone H3 N-terminal peptide harbouring a phosphorylated Y41; assay: pull-down

Molecule: NC(=O)NO [HU, hydroxyurea]
- HU sensitivity (in words) (Δclr3): milder or no hypersensitivity
- HU sensitivity (in words) (Δswi6): milder or no hypersensitivity
- HU sensitivity (in words) (Δchp1): HU hypersensitivity
- HU sensitivity (in words) (Δcid12): HU hypersensitivity
- HU sensitivity of double mutant relative to Δchp1 (in words) (Y41FΔchp1): strongly suppressed HU hypersensitivity
- HU sensitivity of double mutant relative to Δago1 (in words) (Y41FΔago1): strongly suppressed HU hypersensitivity
- HU sensitivity (in words) (Δrik1): HU hypersensitivity

Molecule: AAPATGGVKKPH RY(p)RPGTVALR EIRRYQKSTE [Y41p]
- Chp1-GFP association, phosphorylated versus unmodified (Y41F) peptide (in words) (GFP-tagged Chp1): This observation was confirmed

B1: Chp1, endogenous (natural protein)
chain: MVSVKPLPDIDSNEGETDADVYEVEDILADRVNKNGINEYYIKWAGYDWYDNTWEPEQNLFGAEKVLKKWKKRKKLIAKGLLEPFDAEDNEAKKMKREKEILRQQRQKRKSELTQLSQKVKEKFKKMRKKPARRIVTIANDEEEEDDQTMDEDAFERKSMQGELKERNLTDKTSTLSTSFGETSPDVNPFYLSEWPTVTDSILLSKSLSSDAIPLKNGEIKSTMLMPSDSDNSVPGIQNSNNLENTGAFVENANSPQSNTPLSTFRHSSPLSLSPVITSDNDVANSLFFSNSTPLPSSLKIKKEAPKLETHTILVSDNSGSLTKQDILSYFAFIKGNIEVFFLKSPKKDKVCNMAYIQFDSIEQAKLAYDKGHPSWHVTLVKGKISTDMEECKVSKSILKTTPSKKANARSVSFTQTTTDTLSESEKFASNVDLDENFDFNVNVTNEDAKQLKKSVIGSSWTTVNNDWNSVSKSDQTFENDGASKVVPAGNITLNSDNSLHHSISESEDLSSASTLSDYFRFVLRVGKSLYYAGELSFDISKLKAETEHQQLLRSLVSCKQVDVLRFVTSQYLEVFGTCLTKVLSGSLCIRSDVDMTHFKNILNRGNGAGIVLGSNYTLLLFTEDNNALMNLYDCQGQSNSPFWMVIFEPLESILVEWSAKNLRPKKPYHKSQSYLSYLLQLGHIDLHKIGAFQATQILIVSKQPSPEAEELEDTFREAAIPTFRGLEIPESLFLSQNVFVFLNVSLEDDFDQLQFLTLAKRKSCKFFLFGLSLPLKSPNDSHVGTDFKKNNEPLDKLTYSQYLRPMFPKGGVVSVTLSALIKTPRLLELISPFLEIKKDSWILILPPSIVDMVKSYFVTNNPDKSLLEIQNLLNTLQRYLTNPALKNVTLYQDWDIVIDDSADVSLASTLQLYQKKNYDKYRRFVLIHELKNELTPVNGLDIVDYDEFKETFMRAIGLK
- fold change against the unmodified (Y41F) peptide [1]: 2.62 fold
